Bioassay records (PubChem BioAssay)
Scp1 inh: blocks human Scp-1 phosphatase activity; Q9GZU7; Recombinant Scp1, phosphopeptide, malachite green phosphate absorbance; inhibition, % at 20 µM; 340,000 compounds, 0.88% hits; AID 493091;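 active = inhibition above about 50% at 20 µM, limit read from the data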;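 also: plate controls were DMSO wells with enzyme for no effect and wells lacking enzyme for full effect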
Target sequence (Q9GZU7 76-261 limits assumed): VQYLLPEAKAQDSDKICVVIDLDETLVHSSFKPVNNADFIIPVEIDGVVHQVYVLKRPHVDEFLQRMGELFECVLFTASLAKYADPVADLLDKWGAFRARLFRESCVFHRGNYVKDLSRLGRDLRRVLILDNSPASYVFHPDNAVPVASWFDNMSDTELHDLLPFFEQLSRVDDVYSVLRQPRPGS
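Test system: SCP-1 phosphatase catalytic domain, residues 76-261 | Compound dosing: One concentration, 20 µM, with 1.0% DMSO | Schedule: 45 min room-temperature reaction, 5 min colour, 30 min stabiliser | Detection: Absorbance at 630 nm | Read-out basis: % inhibition of SCP-1 phosphate liberation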
STEP inh: blocks human striatal-enriched tyrosine phosphatase | P54829 | recombinant STEP, OMFP fluorogenic substrate, fluorescence | inhibition, % at 20 µM | 360,000 compounds, 0.25% hits | AID 588621;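 active = inhibition at 20 µM, scaled per plate between control wells, above about 37%, limit read from the data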;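 also: 0% = DMSO with enzyme and substrate and 100% = substrate only without enzyme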
Target sequence (P54829 whole entry, looked up): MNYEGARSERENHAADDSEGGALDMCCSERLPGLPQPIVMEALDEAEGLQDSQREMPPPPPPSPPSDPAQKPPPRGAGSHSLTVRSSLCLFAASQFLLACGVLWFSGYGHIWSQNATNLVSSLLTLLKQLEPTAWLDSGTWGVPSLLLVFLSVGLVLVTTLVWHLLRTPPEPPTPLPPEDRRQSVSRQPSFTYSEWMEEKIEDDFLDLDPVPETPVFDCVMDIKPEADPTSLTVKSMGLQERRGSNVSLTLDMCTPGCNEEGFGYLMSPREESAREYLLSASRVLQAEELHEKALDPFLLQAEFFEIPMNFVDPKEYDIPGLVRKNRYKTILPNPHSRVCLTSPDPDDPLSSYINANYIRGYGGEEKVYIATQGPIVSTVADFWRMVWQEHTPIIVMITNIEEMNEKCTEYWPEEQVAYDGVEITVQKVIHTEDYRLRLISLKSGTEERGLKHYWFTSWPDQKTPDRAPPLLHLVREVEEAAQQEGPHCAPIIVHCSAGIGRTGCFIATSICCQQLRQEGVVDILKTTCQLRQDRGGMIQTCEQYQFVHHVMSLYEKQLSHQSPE
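Material: STEP (striatal-enriched tyrosine phosphatase) enzyme, cell-free; Compound dosing: 20 µM single dose in 1% DMSO; Technique: fluorescence read at 480 nm ex / 540 nm em; Times: reaction 20 min, ambient temperature; Medium: 50 mM Bis-Tris pH 6.0 with 2.5 mM DTT and 0.005% Tween 20; Also added: OMFP at 25 µM.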
LMPTP inh: blocks human LMPTP phosphatase | P24666 | recombinant LMPTP-A, OMFP fluorogenic substrate, fluorescence intensity | inhibition, % at 20 µM | 360,000 compounds, 0.22% hits;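 active = compounds that cut the enzyme signal by at least half of the control window in the single-dose screen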;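 also: plate controls were DMSO wells with enzyme plus substrate for no effect and substrate without enzyme for full effect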
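test system = LMPTP-A | amount = 0.625 nM LMPTP-A final | reagent = fluorogenic phosphatase substrate OMFP at 400 µM final | incubation = 50 min at room temperature | benchmarks = no-enzyme low control, uninhibited high control | medium = Bis-Tris pH 6.0, DTT, detergent | signal = fluorescence intensity of OMFP turnover product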
DNMT1 block: blocks human DNA methyltransferase DNMT1; P26358; 360,000 compounds, 0.83% hits; AID 588458; inhibition (reported as % activation of signal), % at 10 µM; DNMT1 molecular beacon, Hinp1I cleavage, fluorescence; in the data active = inhibition above about 50%
SUMO1-SIM PPI: modulators of human SUMO1-mediated protein-protein interactions; P63165; inhibition, % at 20 µM; SUMO1 binding to a labelled peptide, TR-FRET, 1 h; 360,000 compounds, 0.33% hits; in the data active = inhibition above about 37%
Scp-1 conf: Scp-1 (human) inhibition, single-dose confirmed; AID 540281; inhibition, % at 20 µM; recombinant SCP-1 catalytic domain, phosphate release, malachite green absorbance; 2,500 compounds, 61% hits; shares compounds with Scp1 inh;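 also: plate controls were DMSO with enzyme for no effect and buffer wells lacking enzyme for full effect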
Scp-1 MG ctr: colorimetric interference in Scp-1 counter-screen; 2,500 tested, under 10 active; apparent inhibition (interference), % at 20 µM; shares compounds with Scp1 inh; Colorimetric interference counterscreen, malachite green absorbance 630 nm;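 also: compounds added after enzyme reaction finished so only phosphate colour detection is probed; plate controls were DMSO wells with completed Scp-1 reaction for no effect and substrate wells lacking enzyme for full effect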
Scp-1 Tm shift: binds human Scp-1, shifting its melting temperature; shares compounds with Scp1 inh; Recombinant SCP1, Sypro Orange thermal shift Tm; thermal shift relative to vanadate control, % at 40 µM; 1,500 compounds, 25% hits;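 active = substances whose mean melting-temperature shift, as a percentage of the reference inhibitor's shift, reaches about 5.3%, limit read from the data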;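 also: 0% = Tm of DMSO wells and 100% = Tm with sodium orthovanadate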
* marks the source's active call; other numbers are inactive results; nt = not tested or not shown; ! = a repeat was not active. The list is not random: actives were taken first. Their share in the collection is about 1.7%.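 The calls were made as follows, unless noted: active = inhibition of at least 30% at 20 µM; inactive = the rest.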

SMILES | Scp1 inh | STEP inh | LMPTP inh | DNMT1 block | SUMO1-SIM PPI | Scp-1 conf | Scp-1 MG ctr | others
CSc1nnc(-c2ccc(NC(=O)CCc3ccccc3)cc2)n1C | 102* | -4 | -2 | 8 | 1 | -5 | -16
Nc1nc(N)nc(-c2ccc(Cl)c(Cl)c2)n1 | -4 | -4 | -1 | -7 | 0 | nt | nt
COc1ccc(C(=O)OCCc2ccc(O)cc2)cc1 | 1 | -2 | 0 | -2 | 0 | nt | nt
COc1ccc(NC(C)=[N+](C)CCNS(=O)(=O)c2ccc(Cl)cc2)cc1 | 96* | -4 | -1 | 3 | -1 | 93* | -4 | Scp-1 Tm shift=-21
Cc1c(CCC(=O)O)c(=O)oc2cc3occ(-c4ccc(Cl)cc4)c3cc12 | -12 | 5 | 12 | 3 | 24 | nt | nt
N=C1C(c2nc(-c3cccc([N+](=O)[O-])c3)cs2)=C(O)CN1NC(=O)c1ccco1 | 68* | 10 | 48 | -3 | -7 | -9 | -15
Cc1cc(/C=N/Nc2ccc([N+](=O)[O-])cn2)c(C)n1-c1ccccc1 | 6 | 13 | 1 | 1 | -19 | nt | nt
C/C(=N/Nc1ncc(Br)cn1)c1ccc(Br)cc1 | -5 | -2 | 1 | -1 | -2 | nt | nt
O=C(NNC(=O)c1ccc(NC(=O)c2ccccc2)cc1)c1ccccc1 | 62* | 32 | 22 | 25 | 7 | 1 | -19
CC(=O)OCC(=O)C12OC(C)(C)OC1CC1C3CC=C4CC(O)CCC4(C)C3CCC12C (centres undefined) | -15 | 0 | 0 | 16 | 7 | nt | nt
CCOc1ccc(NC(=O)COC(=O)CNC(=O)c2ccc(-c3ccccc3)cc2)cc1 | 6 | 2 | 0 | 31 | -2 | nt | nt
O=C(Nc1nc2ccsc2c(=O)s1)c1ccc(F)cc1Cl | 55* | 12 | 1 | 15 | 15 | 38* | -10 | Scp-1 Tm shift=-11
COc1ccc(OC)c(NC(=O)COc2ccc3c(c2)CCC3)c1 | -8 | -1 | 4 | -3 | 9 | nt | nt
COc1ccc(NC(=O)c2cc(C3CCCCN3S(C)(=O)=O)on2)c(C)c1 (centres undefined) | nt | -1 | -2 | 0 | -3 | nt | nt
COc1ccccc1C1/C(=C(\O)c2ccc3c(c2)OCCO3)C(=O)C(=O)N1Cc1cccnc1 (centres undefined) | 0 | 3 | 2 | -2 | -4 | nt | nt
CC(O)/C=C/c1cccc[n+]1C (centres undefined) | 96* | 0 | -10 | -4 | -1 | 85* | -12 | Scp-1 Tm shift=-6
COC(=O)[C@H](CC(C)C)NC(=O)NCCC1=CCCCC1 | 85* | 0 | 0 | 5 | 11 | -11 | -11
CC(=O)c1ccc(OCc2cc(C(=O)N(C)CC3COc4ccccc4O3)no2)cc1 (centres undefined) | nt | 0 | 0 | -2 | 0 | nt | nt
Cc1nc(CN(C)C(=O)c2ccccc2OC2CCN(S(C)(=O)=O)CC2)cs1 | -4 | -1 | -1 | 2 | -4 | nt | nt
CSc1n[nH]c(NCc2ccc(C)cc2)n1 | 55* | -3 | 0 | 2 | 2 | -7 | -12
O=C(Nc1ccc(Cl)c(C(F)(F)F)c1)C1Cc2c(-c3ccc4c(c3)OCO4)ccnc2O1 (centres undefined) | nt | -1 | 4 | -19 | 5 | nt | nt
CCCCCCCN1C2=NCCCN2c2ccccc21 | 1 | -2 | 1 | 1 | -2 | nt | nt
N#CCOC(=O)c1cc(S(=O)(=O)N2CCCCC2)ccc1N1CCOCC1 | -7 | 2 | -2 | 6 | -1 | nt | nt
COc1ccc(-n2nc(C(=O)Nc3nc4ccc(OC)cc4s3)c3ccccc3c2=O)cc1 | 68* | 4 | 5 | 25 | -1 | -9 | -10
CN(C)NC(=S)NC1(C)CCS(=O)(=O)C1 (centres undefined) | -10 | 1 | -1 | -2 | -2 | nt | nt
SMILES | Scp1 inh | STEP inh | LMPTP inh | DNMT1 block | SUMO1-SIM PPI | Scp-1 conf | Scp-1 MG ctr | others
CCc1c(-c2cccc(Br)c2)ncn1Cc1cccc(-c2ccccc2)c1 | nt | nt | 11 | nt | 1 | nt | nt
COc1cccc(-c2ccc(NC(=O)C3CCCN(Cc4nccn4C)C3)cc2)c1 (centres undefined) | -2 | 0 | -2 | -5 | 6 | nt | nt
CCCc1ccc(S(=O)(=O)N(C)S(=O)(=O)c2ccc(F)cc2)cc1 | -10 | 1 | 3 | 7 | 4 | nt | nt
C/C(CC(=O)NC1CCCCC1)=N\NC(=O)Cc1ccc(-c2ccccc2)cc1 | 69* | 2 | 1 | 15 | 4 | 86* | -5 | Scp-1 Tm shift=-7
COc1cc(/C=C2\SC(=S)N(CCCCC(=O)O)C2=O)ccc1OS(=O)(=O)c1ccc(C)cc1 | 51* | 1 | 8 | 9 | 11 | 48* | -25 | Scp-1 Tm shift=15*
O=C(O)CC/C(=C/c1cccc(NC(=O)c2ccccc2Cl)c1)c1nc2ccccc2s1 | -1 | -2 | 1 | -22 | -5 | nt | nt
O=C(COc1ccc(S(=O)(=O)N2CCCCC2)cc1)N1CCCC1 | -7 | 0 | 0 | 2 | 1 | nt | nt
CCOc1cccc2sc(N3CCN(C(=O)c4ccc5ncsc5c4)CC3)nc12 | -2 | 0 | 0 | -3 | 5 | nt | nt
CN(C)c1ccc(-c2ccnc3c2CC(C)(C(=O)NCc2cccc(Cl)c2)O3)cc1 (centres undefined) | nt | 0 | 4 | -16 | -3 | nt | nt
O=c1c2ccccc2sn1-c1ccccc1 | 65* | 1 | 0 | 1 | -1 | nt | nt
O=C1CCCN1CCCNS(=O)(=O)c1ccc(F)c(F)c1 | 1 | -4 | -1 | -1 | 7 | -14 | -17
CC(Sc1ccccc1)C(=O)NNC(=O)c1ccncc1 (centres undefined) | 1 | 3 | -1 | -1 | 2 | nt | nt
O=C(OCc1c(-c2ccccc2)ncc2ccccc12)c1cccs1 | 22 | 0 | 1 | -4 | -2 | nt | nt
C=CCNC(=O)COC(=O)c1c2c(nc3ccccc13)CCC2 | 66* | 2 | 3 | 24 | -3 | 65* | -11 | Scp-1 Tm shift=9.5*
COc1ccc(N2CCN(C(=O)Cc3ccc(S(=O)(=O)N4CCOCC4)s3)CC2)cc1 | 81* | 0 | 10 | 28 | -1 | 69* | -12 | Scp-1 Tm shift=4
COc1ccc(NC(=O)N(C)C[C@H]2Oc3ccc(NC(=O)c4ccncc4)cc3C(=O)N([C@H](C)CO)C[C@@H]2C)cc1 | 84* | -1 | -2 | 12 | 0 | 15 | -13
CO[C@@H]1CN(C)C(=O)c2ccc(NC(=O)C3CCCC3)cc2OC[C@@H](C)N(Cc2ccc(F)cc2)C[C@H]1C | nt | nt | 0 | nt | 5 | nt | nt
CCOC(=O)COc1ccccc1/C=N\NC(=O)c1cc2c(ccc3ccccc32)o1 | 84* | 4 | 6 | -5 | -10 | 39* | -3 | Scp-1 Tm shift=0
